This is an account of results in publication PMC4830347 (Journal of the American Chemical Society, 2016).

The subject of one data set is HeLa cells. As to the kind of experiment: MTT cell viability assay, HeLa cells. It is filed as cell-based. In short, it runs like this: (§1)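 HeLa or Saos-2 cells seeded at 1 × 10^4 cells/well and incubated 48 h with test compound in culture medium (200, 300, 400 μM) before MTT read-out; IC50 after 48 h. Inhibitor experiments used test compound at 500 μM for 48 h with or without l-Phe (3 mM) or levamisole (1 mM). Separately, exogenous ALP (5 U/mL) was added together with test compound.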

The test system of another data set is Saos-2 cells. As to the kind of experiment: MTT cell viability assay, Saos-2 cells. The format is cell-based. As to conditions: Saos-2, six precursors 500 μM, 48 h. In short, it runs like this:
as §1

SMILES strings stand for the structures.

For `c1ccc(C2CN3CCSC3=N2)cc1` (single isomer, unassigned; (-)) [(−)-tetramisole], the “rescue of precursor-treated cells by TNAP inhibitor” value in the data set on HeLa cells (HeLa, six precursors 500 μM, inhibitor 1 mM, 48 h) was “hardly rescues HeLa cells”; in the data set on Saos-2 cells (inhibitor 1 mM) it was “significantly increases the cell viability”.

As for `N[C@@H](Cc1ccccc1)C(=O)O` [L-Phe, L-phenylalanine], the cell compatibility entry in the data set on HeLa cells (3 mM, cell culture) is reported as “cell compatible”. Moreover, in the data set with Saos-2 cells (L-Phe 3 mM), the “rescue of precursor-treated cells by PLAP inhibitor” value is given as “hardly rescue the Saos-2 cells at all”.
